The record followed here is ChEMBL document CHEMBL3351713, “The identification of perillyl alcohol glycosides with improved antiproliferative activity” (J Med Chem, 2014).

Structures are written as SMILES. Calls of active or inactive are those of the source. The calls are words filed in the database; no cut-off is given here.

Assay [1] in a line: Cytotoxicity against human PC3 cells after 48 hrs by alamar blue assay. The assay is classed as functional, cell-based. The note with it: PC-3, 48 h. In short, it runs like this: (§1)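 Cells seeded at 3 × 10^3/well in F-12K with 10% FBS, 2 mM L-glutamine and penicillin/streptomycin, then left to adhere overnight. Medium was replaced with nine 2- or 3-fold dilutions, with 0.5% DMSO vehicle and 1.5 mM H2O2 controls. Incubation was 48 h at 37 °C, 5% CO2. Resazurin (0.25 mg/mL stock) was added for 3 h and fluorescence read ([…], em 590 nm). IC50 came from a nonlinear dose-response fit; mean ± SD, triplicates, three independent experiments.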

Assay [2] deals with A549. The experiment in a line: Cytotoxicity against human A549 cells at 250 uM after 48 hrs by alamar blue assay. The assay is classed as functional. The note with it: A549, 48 h. The essentials:
(§2)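 Single 250 µM concentration. Cells seeded at 3 × 10^3/well in F-12K with 10% FBS and 2 mM L-glutamine, then adhered overnight. Exposure was 48 h at 37 °C, 5% CO2, alongside 0.5% DMSO vehicle and 1.5 mM H2O2 controls. Viability was measured by resazurin reduction (0.25 mg/mL stock, 3 h) with fluorescence read at […], em 590 nm.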

The subject of assay [3] is A549. In words: Cytotoxicity against human A549 cells after 48 hrs by alamar blue assay. It is filed as functional, cell-based. The note with it: A549, 48 h. In short, it runs like this:
as §1

Assay [4] is described as follows: Cytotoxicity against human PC3 cells at 250 uM after 48 hrs by alamar blue assay. It is filed as functional. The note with it: PC-3, 48 h. In short, it runs like this: as §2
For assay [5], the target named is Eukaryotic translation initiation factor 4E-binding protein 1 (Homo sapiens) (UniProt Q13541). The experiment in a line: Induction of 4E-BP1 phosphorylation at Thr70 in human A549 cells at 500 uM after 6 hrs by Western blotting analysis. It is filed as cell-based. In short, it runs like this:
(§3)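 A549 cells were exposed to 250 and 500 µM for 6 h, harvested and lysed. Equal total protein was loaded for SDS-PAGE and immunoblot. Probes were p-4E-BP1 (T37/46, S65, T70), p-S6 (S235/236), eIF4E and cleaved PARP, detected by chemiluminescence.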

The target is the same in assay [6]. The experiment in a line: Induction of 4E-BP1 phosphorylation at Ser65 in human A549 cells at 500 uM after 6 hrs by Western blotting analysis. It is filed as cell-based. In short, it runs like this:
as §3

For assay [7] the target is unchanged. In words: Induction of 4E-BP1 phosphorylation at Thr70 in human A549 cells at 250 uM after 6 hrs by Western blotting analysis. It is filed as cell-based. The essentials:
as §3

Assay [8] shares this target. In words: Induction of 4E-BP1 phosphorylation at Thr37/46 in human A549 cells at 250 uM after 6 hrs by Western blotting analysis. The assay is classed as cell-based. The essentials:
as §3

Assay [9] shares this target. The experiment in a line: Induction of 4E-BP1 phosphorylation at Ser65 in human A549 cells at 250 uM after 6 hrs by Western blotting analysis. It is filed as cell-based. In short, it runs like this:
as §3

Assay [10] has as its system A549. In words: Increase in PARP cleavage in human A549 cells at 250 to 500 uM after 6 hrs by Western blotting analysis. The assay is classed as cell-based. The essentials:
as §3

The target in assay [11] is Eukaryotic translation initiation factor 4E-binding protein 1 (Homo sapiens) (UniProt Q13541). In words: Induction of 4E-BP1 phosphorylation at Thr37/46 in human A549 cells at 500 uM after 6 hrs by Western blotting analysis. The assay is classed as cell-based. The essentials: as §3
Eukaryotic translation initiation factor 4E-binding protein 1 (Homo sapiens), sequence (Q13541 whole entry): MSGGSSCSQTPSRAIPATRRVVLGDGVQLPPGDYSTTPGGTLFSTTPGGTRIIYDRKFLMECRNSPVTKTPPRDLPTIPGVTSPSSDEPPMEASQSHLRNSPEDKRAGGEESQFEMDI
Assay [12] addresses Small ribosomal subunit protein eS6 (Homo sapiens) (UniProt P62753). The experiment in a line: Inhibition of S6 ribosomal protein phosphorylation in human A549 cells at 250 to 500 uM after 6 hrs by Western blotting analysis. It is filed as cell-based. The essentials:
as §3

As to `C=C(C)[C@@H]1CC=C(CN(OC)C2OC[C@@H](O)[C@H](O)[C@H]2O)CC1` (stereo not given in full), the IC50 was 152 µM in assay [1] and 202 µM in [3]. Also, the inhibition at 250 µM in assay [2] and in [4] was greater than 40% in each case.

Regarding `C=C(C)[C@@H]1CC=C(CN(OC)C2O[C@H](CN=[N+]=[N-])[C@@H](O)[C@H](O)[C@H]2O)CC1` (stereo not given in full), the IC50 in [1] turned out to be 182 µM; in assay [3], 163 µM. Also, the inhibition at 250 µM in assay [2] and in [4] was greater than 40% throughout.

For the compound `C=C(C)[C@@H]1CC=C(/C=N/OC)CC1`, the inhibition at 250 µM in assay [2] and in assay [4] was greater than 40% each time.

Take `C=C(C)[C@@H]1CC=C(CN(OC)[C@@H]2O[C@H](CO)[C@@H](O)[C@H](O)[C@H]2NC(=O)N(C)N=O)CC1`: the IC50 in assay [1] stood at 232 µM; in assay [3] it was 185 µM. Besides, the inhibition at 250 µM in [2] and in [4] was greater than 40% in each case.

In the case of `C=C(C)[C@@H]1CC=C(CN(OC)C2O[C@H](CNC(=O)CCCCCCCCC)[C@@H](O)[C@H](O)[C@H]2O)CC1` (stereo not given in full), the IC50 was 30 µM in assay [1] and 14 µM in assay [3]. The inhibition at 250 µM in [2] and in assay [4] was greater than 40% throughout.

Consider `C=C(C)[C@@H]1CC=C(CN(OC)C2OC[C@@H](N=[N+]=[N-])[C@H](O)[C@H]2O)CC1` (stereo not given in full), for which the IC50 in assay [1] stood at 170 µM; in assay [3] it was 76 µM. The inhibition at 250 µM in [2] and in assay [4] was greater than 40% each time.

Turning to `C=C(C)[C@@H]1CC=C(CN(OC)C2O[C@H](CO)[C@@H](O)[C@H](NC(=O)CCCCCCCCC)[C@H]2O)CC1` (stereo not given in full), the figures for the IC50 in assay [1] and in [3] were 19 µM and 14 µM, respectively. Further, the inhibition at 250 µM in assay [2] and in assay [4] was greater than 40% each time. For the same compound, the outcome in [5], in assay [6], in [7], in assay [8], in [9] and in [10] was Active. The result in [11] was Active. Also, the inhibition entry in assay [12] was “Active”.

`C=CCOC(=O)N[C@H]1C(N(CC2=CC[C@@H](C(=C)C)CC2)OC)O[C@H](CO)[C@@H](O)[C@@H]1O` (stereo not given in full): the values for the IC50 in [1] and in [3] were 826 µM and 114 µM, respectively. The inhibition at 250 µM in [2] and in [4] was greater than 40% throughout.

As to `C=C(C)[C@@H]1CC=C(CN(OC)C2O[C@H](CO)[C@@H](N=[N+]=[N-])[C@H](O)[C@H]2O)CC1` (stereo not given in full), the IC50 is 22 µM in [1] and 4 µM in assay [3]. Moreover, the inhibition at 250 µM in assay [2] and in assay [4] was greater than 40% throughout.

`C=CCOC(=O)NC[C@H]1OC(N(CC2=CC[C@@H](C(=C)C)CC2)OC)[C@H](O)[C@@H](O)[C@@H]1O` (stereo not given in full): the values for the IC50 in assay [1] and in assay [3] were 232 µM and 140 µM, respectively. Also, the inhibition at 250 µM in [2] and in [4] was greater than 40% in each case.

Regarding `C=C(C)[C@@H]1CC=C(CN(OC)C2O[C@H](CN=[N+]=[N-])[C@@H](N=[N+]=[N-])[C@H](O)[C@H]2O)CC1` (stereo not given in full), the results for the IC50 in assay [1] and in assay [3] were 57 µM and 44 µM, respectively. For the same compound, the inhibition at 250 µM in assay [2] and in [4] was greater than 40% in each case. In addition, the outcome in [5], in assay [6], in [7], in assay [8], in assay [9] and in assay [10] was Active. In assay [11], the outcome was Active. Moreover, the inhibition result in assay [12] was “Active”.

On to `C=C(C)[C@@H]1CC=C(CO)CC1` [PERILLYL ALCOHOL], for which the IC50 stood at 380 µM in assay [1] and 350 µM in [3]. Moreover, the result in assay [5], in assay [6], in [7], in assay [8], in assay [9] and in assay [11] was inactive. Also, the inhibition entry in assay [12] is “inactive”.

Turning to `C=C(C)[C@@H]1CC=C(CN(OC)C2O[C@H](CO)[C@@H](O)[C@H](O)[C@H]2N=[N+]=[N-])CC1` (stereo not given in full), the 50% inhibitory concentration (IC50) in [1] came to 176 µM; in [3] it was 221 µM. The inhibition at 250 µM in assay [2] and in assay [4] was greater than 40% in each case.

With `C=C(C)[C@@H]1CC=C(CN(OC)C2O[C@@H](CO)[C@H](N=[N+]=[N-])[C@@H](O)[C@@H]2O)CC1` (stereo not given in full), the IC50 in assay [1] is 263 µM; in assay [3], 451 µM. Also, the inhibition at 250 µM in [2] and in assay [4] was greater than 40% in each case.
